Results taken from ChEMBL document CHEMBL3808288, “Identification and in Vivo Evaluation of Liver X Receptor β-Selective Agonists for the Potential Treatment of Alzheimer's Disease” (J Med Chem, 2016).
pEC50: −log10 of the molar value. The source made the active and inactive calls. The calls are words filed in the database; no cut-off is given here.

Tests used:
[1] = molecular target: T1, Oxysterols receptor LXR-beta (Homo sapiens) (UniProt P55055); experiment: (§1) Agonist activity at LXRbeta (unknown origin) expressed in human H4 cells co-expressing ABCA1 promoter measured after 48 hrs by cell-based transactivation assay
T1 sequence (whole entry): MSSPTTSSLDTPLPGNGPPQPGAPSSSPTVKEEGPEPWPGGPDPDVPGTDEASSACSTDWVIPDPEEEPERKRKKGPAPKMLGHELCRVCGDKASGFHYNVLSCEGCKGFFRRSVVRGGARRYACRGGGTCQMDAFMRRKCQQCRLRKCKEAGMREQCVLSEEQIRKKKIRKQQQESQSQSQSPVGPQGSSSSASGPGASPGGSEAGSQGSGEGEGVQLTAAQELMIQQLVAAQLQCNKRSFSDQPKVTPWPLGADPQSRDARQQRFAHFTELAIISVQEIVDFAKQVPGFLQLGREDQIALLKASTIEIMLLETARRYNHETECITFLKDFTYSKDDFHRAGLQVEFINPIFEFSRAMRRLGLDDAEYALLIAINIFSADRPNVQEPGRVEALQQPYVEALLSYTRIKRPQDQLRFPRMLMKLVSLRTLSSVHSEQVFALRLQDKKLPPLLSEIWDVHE

[2] = molecular target: T2, Oxysterols receptor LXR-beta (Homo sapiens, UniProt P55055); experiment: as §1
T2 sequence (P55055 whole entry): T1 sequence (whole entry)

[3] = molecular target: T3, Oxysterols receptor LXR-alpha (Homo sapiens) (UniProt Q13133); experiment: (§2) Agonist activity at LXRalpha (unknown origin) expressed in human HepG2 cells co-expressing ABCA1 promoter measured after 48 hrs by cell-based transactivation assay
T3 sequence (whole entry): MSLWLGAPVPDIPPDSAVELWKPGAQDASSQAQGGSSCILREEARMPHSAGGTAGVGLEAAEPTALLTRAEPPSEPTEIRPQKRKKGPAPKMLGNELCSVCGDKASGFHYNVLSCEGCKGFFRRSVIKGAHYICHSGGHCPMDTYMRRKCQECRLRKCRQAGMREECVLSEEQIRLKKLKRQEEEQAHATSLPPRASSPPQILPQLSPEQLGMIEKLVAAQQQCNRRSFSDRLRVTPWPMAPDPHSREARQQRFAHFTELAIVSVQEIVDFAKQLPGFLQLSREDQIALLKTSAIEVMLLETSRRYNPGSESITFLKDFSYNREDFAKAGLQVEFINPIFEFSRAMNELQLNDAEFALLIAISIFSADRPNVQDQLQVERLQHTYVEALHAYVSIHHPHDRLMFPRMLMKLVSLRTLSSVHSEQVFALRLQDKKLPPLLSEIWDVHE

[4] = molecular target: T4, Oxysterols receptor LXR-alpha (Homo sapiens, UniProt Q13133); experiment: as §2
T4 sequence (Q13133 whole entry): T3 sequence (whole entry)

[5] = molecular target: T4, Oxysterols receptor LXR-alpha; experiment: Agonist activity at GST-tagged LXRalpha-LBD (unknown origin) by LanthaScreen TR-FRET liver X receptor coactivator assay
Summary of the method: (§3)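 Cofactor recruitment assay using the ligand binding domains of LXRβ or LXRα. The read-out was EC50 and Emax, with Emax relative to a full agonist control.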

[6] = molecular target: T2, Oxysterols receptor LXR-beta; experiment: Agonist activity at GST-tagged LXRbeta-LBD (unknown origin) by LanthaScreen TR-FRET liver X receptor coactivator assay; summary of the method: as §3
[7] = molecular target: T1, Oxysterols receptor LXR-beta (Homo sapiens); experiment: Agonist activity at GST-tagged LXRbeta-LBD (unknown origin) by LanthaScreen TR-FRET liver X receptor coactivator assay relative to T1317; summary of the method: as §3
[8] = molecular target: T3, Oxysterols receptor LXR-alpha (Homo sapiens); experiment: Agonist activity at GST-tagged LXRalpha-LBD (unknown origin) by LanthaScreen TR-FRET liver X receptor coactivator assay T1317; summary of the method: as §3
Mus musculus [9] = experiment: Toxicity in Tg2576 transgenic mouse assessed as increase in plasma triglyceride level at 10 mg/kg, sc dosed for 3 weeks; assay type: organism-based; conditions: in vivo, 504 h
Summary of the method: (§4)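 12-month-old Tg2576 mice were dosed subcutaneously for three weeks. Brain was assayed for ABCA1 protein, soluble apoE and DEA-soluble Aβ, and plasma and liver were assayed for triglycerides. Groups were compared with vehicle by ANOVA.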

Mus musculus [10] = experiment: Toxicity in Tg2576 mouse assessed as increase in liver triglyceride level at 10 mg/kg, sc dosed for 3 weeks; assay type: organism-based; conditions: in vivo, 504 h; summary of the method: as §4
Rhesus monkey [11] = experiment: Increase in amyloid beta40 in CSF of rhesus monkey at 10 mg/kg, po administered for 2 weeks; assay type: functional, Macaca mulatta
Rhesus monkey [12] = experiment: Increase in amyloid beta40 in CSF of rhesus monkey at 5 mg/kg, po administered for 2 weeks; assay type: functional, organism-based; conditions: Macaca mulatta
Rhesus monkey [13] = experiment: Increase in amyloid beta42 in CSF of rhesus monkey at 5 mg/kg, po administered for 2 weeks; assay type: functional, organism-based; conditions: Macaca mulatta
Rhesus monkey [14] = experiment: Increase in amyloid beta42 in CSF of rhesus monkey at 10 mg/kg, po administered for 2 weeks; assay type: functional, Macaca mulatta

Row | Emax [1] | pEC50 [2] | Emax [3] | pEC50 [4] | pEC50 [5] | pEC50 [6] | Emax [7] | Emax [8] | Structure (SMILES) | Activity (Mus musculus [9]) | Activity (Mus musculus [10]) | Activity (Rhesus monkey [11]) | Activity (Rhesus monkey [12]) | Activity (Rhesus monkey [13]) | Activity (Rhesus monkey [14])
1 | 117% | 6.08 | 31% | 5.70 | – | – | – | – | CC(C)[C@](O)(C(=O)N1CCC(C2CCN(c3ccc(C(=O)N(C)C)c(Cl)c3)CC2)CC1)C(F)(F)F | – | – | – | – | – | –
2 | 103% | 6.11 | 40% | 6.55 | 5.83 | 6.03 | 106% | 50% | CN(C)C(=O)c1ccc(-c2cnc(N3CCN(C(=O)OC(C)(C)C)CC3)c(C#N)c2)cc1Cl | – | – | – | – | – | –
3 | – | – | – | – | – | – | – | – | O=S(=O)(c1ccccc1)N(CC(F)(F)F)c1ccc(C(O)(C(F)(F)F)C(F)(F)F)cc1 [T091317] | Toxic | Toxic | 25% | inactive | inactive | 25%
